Yeast lifespan up: compounds extending yeast replicative lifespan, primary screen, S. cerevisiae, OD615. AID 775, 2007. S. cerevisiae growth with nicotinamide; deaD strain in restrictive glucose medium. inhibition of the nicotinamide effect, % at 10 µM. 130,000 tested, 0.68% active;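 active = inhibition above a set limit, placed 3 SD over the median of all compounds, cut at about 26% in these data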;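 note: 0% = nicotinamide-treated wells and 100% = cells grown without nicotinamide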
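Assay system: engineered S. cerevisiae DeaD replicative-lifespan strain, galactose-grown log-phase cells; Buffer or medium: CSMM-D glucose medium, restrictive; Probe or stimulus: nicotinamide 1.5 mM; Compound: single dose 10 µM compound, 0.25% DMSO; Schedule: 4 h preincubation then 48 h treatment at 30 °C; Technique: OD615 measurement.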
S1P3 antag: S1P3 receptor antagonists, primary screen, cell-based; Sphingosine 1-phosphate receptor 3 (Homo sapiens), Q99500; CHO S1P3 NFAT-BLA reporter, FRET fluorescence, antagonist mode; inhibition, % at 4.98 µM; 170,000 tested, 0.27% active; AID 485, 2006;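 active = inhibition above the plate cutoff, the mean inhibition of test wells on that plate plus 3 SD, cut at about 28% in these data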;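 note: cells challenged with S1P at its EC80 of 0.8 µM; blue over green emission ratio from cleaved BLA substrate after 4 h stimulation; 0% = S1P-stimulated wells and 100% = unstimulated DMSO-only wells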
Target sequence (Q99500 whole entry, looked up): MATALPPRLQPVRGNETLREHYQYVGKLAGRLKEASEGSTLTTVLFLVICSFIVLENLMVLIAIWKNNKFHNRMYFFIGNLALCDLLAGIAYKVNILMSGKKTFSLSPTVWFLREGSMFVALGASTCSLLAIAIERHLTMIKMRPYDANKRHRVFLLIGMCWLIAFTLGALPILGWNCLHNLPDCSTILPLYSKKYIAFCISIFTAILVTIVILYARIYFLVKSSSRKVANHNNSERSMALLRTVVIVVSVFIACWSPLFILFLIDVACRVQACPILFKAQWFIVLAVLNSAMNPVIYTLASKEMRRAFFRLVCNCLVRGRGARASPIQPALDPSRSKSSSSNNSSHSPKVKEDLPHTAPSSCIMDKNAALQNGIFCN
Yeast growth inh: growth inhibitors of yeast BB579 in restrictive medium, primary screen, yeast lifespan-shortening project, S. cerevisiae; OD615, 48 h; inhibition, % at 10 µM; 140,000 tested, 0.51% active;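 active = inhibition above a set limit, 3 SD over the mean compound inhibition, cut at about 44% in these data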
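System: DeaD yeast strain BB579; buffer or medium: CSMM-D dextrose restrictive medium; technique: OD at 615 nm; schedule: 4 h cell preincubation, 48 h compound exposure, 30 °C humidified; doses: single 10 µM dose; controls: amphotericin B 10 µg/mL, positive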
Active calls of the source: *; . = no result given. In the library only some 0.98% were active in any assay of this set; here they are far more common.

SMILES	Yeast lifespan up	S1P3 antag	Yeast growth inh
O=C(CCCCn1c(=S)[nH]c2ccsc2c1=O)NCc1ccco1	3.0	.	-23.7
CCOc1ccc(C2=Nn3c(nnc3-c3ccc(OC)cc3)SC2)cc1	-7.8	18.5	-13.5
CC(C)(C)NC(=O)c1cccc(NC(=O)c2ccco2)c1	.	.	-7.2
CN(C)S(=O)(=O)Nc1cccc(Br)c1	.	0.3	.
O=S(=O)(Nc1ccc(-n2cccc2)cc1)c1ccc(Cl)cc1Cl	-25.8	.	74.3*
CCOC(=O)COc1ccc2ccccc2c1/C=C/[N+](=O)[O-]	39.0*	9.0	-8.7
Nc1nc2nonc2nc1N	.	6.7	.
CCOc1ccccc1NC(=O)CC(O)(C(F)(F)F)C(F)(F)F	.	.	-10.5
Oc1ccc2ccccc2c1/C=N/c1nc2c(s1)CCCC2	33.0*	.	-21.3
COc1ccc(C(=O)N2CC(=O)Nc3ccccc32)cc1S(=O)(=O)N1CCCC1	.	-16.4	.
Cc1cccc(/N=C/c2c(O)cc(C)oc2=O)n1	2.2	-18.0	-69.7
Nc1[nH]c(=O)ncc1F	2.2	-7.6	73.8*
O=S1(=O)C=CC(Sc2nc3ccccc3[nH]2)C1 (stereo unspecified)	0.7	16.9	-48.9
Cc1[nH]n(-c2ccccc2)c(=O)c1/C=N/Nc1nncc(-c2ccccc2)n1	-10.5	.	97.7*
CC1=C(/C=N/Nc2ccc([N+](=O)[O-])cc2[N+](=O)[O-])C(C)(C)CCC1	-6.0	-4.7	-9.2
CC(C)CSC1=NSC2=NC(=O)/C(=C\c3coc4ccccc4c3=O)C(=N)N12	.	-2.0	.
O=C(O)CC(=O)Nc1cc(Cl)ccc1O	-4.7	.	-41.6
O=C(Nc1ccccc1)ON=C1CCCC1	-10.2	-3.0	-6.3
CCOC(=O)c1nnsc1NC(=O)Nc1ccc(OC)cc1	.	-9.2	.
Oc1c(Br)cc(Br)cc1C=NCc1ccccc1	.	1.1	.
COc1ccc(C2=C(SC)CC2=NC(C)(C)C)cc1	-5.6	-14.5	-22.7
CC1(C)CC(=O)c2sc(NS(C)(=O)=O)nc2C1	96.9*	-25.3	-6.8
S=C(Nc1ccc(Oc2ccccc2)cc1)NC1CCCC1	-4.6	2.3	20.1
CC(C)N1C/C(=C/c2cccnc2)C(=O)/C(=C/c2cccnc2)C1	40.6*	-16.9	-55.9
Cc1cc(NC(=O)CCC(=O)N(CC(=O)NC2CCCC2)Cc2ccc(F)cc2)no1	-5.0	62.6*	-36.3
SMILES	Yeast lifespan up	S1P3 antag	Yeast growth inh
CCN(CC)C(=O)COc1ccc2oc(-c3ccco3)cc(=O)c2c1	.	-1.0	.
CCCCN=Cc1c(C)[nH]n(-c2ccccc2)c1=S	.	11.3	.
CCOC(=O)C(=NC(C)CC)NNc1cccc(C(F)(F)F)c1 (stereo unspecified)	-3.4	-15.3	-11.8
COc1ccc(O)c(C(=O)c2cc(C#N)c(=O)n(CC3CCCO3)c2)c1 (stereo unspecified)	113.4*	.	-19.6
O=c1c(-c2ccc3c(c2)OCCO3)coc2cc(OC3OC(CO)C(O)C(O)C3O)ccc12 (stereo unspecified)	.	-11.9	.
CCO/N=C/C1=C(O)C(C(=O)OC)C(C)(C)CC1=O (stereo unspecified)	.	-29.3	.
COCc1[nH][nH]c(=O)c1C=NCC(=O)OC	.	8.3	.
S=C1NC2(CCCCC2)NN1c1ccccc1	.	17.7	.
CCOc1ccc(/C=C/[N+](=O)[O-])c2ccccc12	-2.5	.	56.5*
Cc1cccc(C(=O)CC(=O)c2cc(Cl)ccc2O)c1	-6.5	.	83.1*
CCc1ccc(NC(=O)CCn2cccc2)cc1	-17.9	.	-26.2
CN(C)c1ccc(/C=N/NC(=O)COc2ccccc2)cc1	.	-3.0	.
CCOC(=O)c1c(CN2CCOCC2)n(-c2ccccc2)c2cc(Br)c(OC)cc12	-12.3	.	-38.2
COc1c(Br)cc(Br)cc1/C=N/n1c(C)nnc1C	36.6*	-24.0	-78.9
O=CN(/C=C1\Sc2ccccc2C1=O)Cc1ccccc1	48.0*	.	-25.9
O=C(CCS(=O)(=O)Cc1ccccc1)NC1CCCCC1	-8.2	-13.1	-22.1
C[C@H]1CC[C@@]2(O[C@H](CCO)C[C@@H](O)[C@@H]2O)O1	.	-13.8	.
CC(C)(C)C(=O)C(CO)(Oc1ccc(Cl)cc1)n1cncn1 (stereo unspecified)	1.9	-17.3	-48.3
CCOC(=O)c1c(CN(C)C)n(-c2ccccc2)c2cc(Br)c(OC)cc12	26.0*	7.3	-61.0
CN(c1cccc(NC(=O)CN(c2ccc(Cl)c(Cl)c2)S(=O)(=O)c2ccccc2)c1)S(C)(=O)=O	28.6*	-12.2	-60.1

Assay outcomes: PubChem BioAssay, several laboratories
